The test system of assay [1] is Mus musculus. Nature of the assay: Immunomodulatory activity in Pseudomonas aeruginosa M57-15 infected C57BL/6 mouse lung assessed as decrease of TNFalpha production in CD11b+ cells in lung lavage fluid at 0.16 g/kg, po measured after 7 days by flow cytometry. In kind it is functional, organism-based. A digest of the protocol: (§1)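 The first 1-ml lavage wash was frozen at −80°C. Samples diluted 5-fold were incubated 3 h at room temperature with capture beads for a cytometric bead array (IL-12p70, CCL2, TNF-α, IL-10, IFN-γ, IL-6) plus a PE-conjugated detection antibody. Fluorescence was read by flow cytometry against standard curves. Mice had daily oral 0.16 g/kg from 4 days before intratracheal infection.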
For orientation: In flow cytometry, cells or beads pass a laser one at a time.

In assay [2] the test system is Mus musculus. The assay can be described thus: Immunomodulatory activity in Pseudomonas aeruginosa M57-15 infected C57BL/6 mouse lung assessed as increase of total cells in lung digest at 0.16 g/kg, po measured after 14 days by flow cytometry. In kind it is functional, organism-based. The essentials:
(§2)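 Oral gavage of 0.16 g/kg daily (2% methylcellulose vehicle) began 4 days before intratracheal bead infection (1 × 105 to 2 × 10^5 CFU). On days 3, 7 and 14, cells were taken from lavage (0.3 mM EDTA buffer) and from collagenase/DNase lung digest (1 h, 37°C). Cells were stained for CD11b, CD11c, Gr-1, CD4, CD80, MHC-II and MR, with more than 50,000 events acquired. Counts were gated percent × manual cell count.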

In assay [3] the test system is Mus musculus. Nature of the assay: Immunomodulatory activity in Pseudomonas aeruginosa M57-15 infected C57BL/6 mouse lung assessed as decrease of IFN-gamma production in CD11b+ cells in lung lavage fluid at 0.16 g/kg, po measured after 7 days by flow cytometry. In kind it is functional, organism-based. A digest of the protocol:
as §1

In assay [4] the test system is Mus musculus. The assay can be described thus: Immunomodulatory activity in Pseudomonas aeruginosa M57-15 infected C57BL/6 mouse lung assessed as increase of CD80 expression in CD11b+ Gr1+ cells in alveolar space at 0.16 g/kg, po measured after 7 days by flow cytometry. In kind it is functional, organism-based. A digest of the protocol:
as §2

Assay [5] deals with Mus musculus. Nature of the assay: Immunomodulatory activity in Pseudomonas aeruginosa M57-15 infected C57BL/6 mouse lung assessed as decrease of IL-10 production in CD11b+ cells in lung lavage fluid at 0.16 g/kg, po measured after 7 days by flow cytometry. The format is functional, organism-based. A digest of the protocol:
as §1

The test system of assay [6] is Pseudomonas aeruginosa. Nature of the assay: Antibacterial activity against Pseudomonas aeruginosa M57-15 infected in C57BL/6 mouse assessed as effect on bacterial burden at 0.16 g/kg, po measured up to 14 days. In kind it is functional, organism-based. The essentials: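 Mice got 0.16 g/kg in 2% methylcellulose by daily oral gavage, starting 4 days before infection, or vehicle. Infection was intratracheal with bead-embedded bacteria, 1 × 105 to 2 × 10^5 CFU (about LD10). On days 0, 3, 7 and 14, aliquots of lung lavage and digest were plated on Pseudomonas selection agar and CFU counted manually after overnight growth.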

Assay [7] has as its system Mus musculus. Nature of the assay: Immunomodulatory activity in Pseudomonas aeruginosa M57-15 infected C57BL/6 mouse lung assessed as increase of mannose receptor expression in CD11b+ Gr1+ cells in alveolar space at 0.16 g/kg, po measured after 7 days by flow cytometry. The format is functional, organism-based. The essentials:
as §2

In assay [8] the test system is Mus musculus. Nature of the assay: Immunomodulatory activity in Pseudomonas aeruginosa M57-15 infected C57BL/6 mouse lung assessed as CD11b+c- cell expression level in lung lavage fluid at 0.16 g/kg, po measured after 3 days by flow cytometry (reference value: 1.20 +/- 0.41 %). In kind it is functional. A digest of the protocol: as §2
The subject of assay [9] is Mus musculus. The assay can be described thus: Immunomodulatory activity in Pseudomonas aeruginosa M57-15 infected C57BL/6 mouse lung assessed as CD11b+c+ cell expression level in lung lavage fluid at 0.16 g/kg, po measured after 3 days by flow cytometry (reference value: 2.38 +/- 0.75 %). The format is functional. The essentials:
as §2

Assay [10] concerns Mus musculus. Nature of the assay: Immunomodulatory activity in Pseudomonas aeruginosa M57-15 infected C57BL/6 mouse lung assessed as CD11b-c+ cell expression level in lung digest at 0.16 g/kg, po measured after 7 days by flow cytometry (reference value: 29.15 +/- 3.98 %). In kind it is functional. A digest of the protocol:
as §2

In assay [11] the test system is Mus musculus. The assay can be described thus: Immunomodulatory activity in Pseudomonas aeruginosa M57-15 infected C57BL/6 mouse lung assessed as up-regulation of MHC2 expression in CD11+ Gr1- cells in lung digest at 0.16 g/kg, po measured after 7 days by flow cytometry. The format is functional, organism-based. The essentials: as §2
For assay [12], the system named is Mus musculus. Nature of the assay: Immunomodulatory activity in Pseudomonas aeruginosa M57-15 infected C57BL/6 mouse lung assessed as CD11b-c+ cell expression level in lung digest at 0.16 g/kg, po measured after 14 days by flow cytometry (reference value: 23.93 +/- 4.10 %). The format is functional. A digest of the protocol:
as §2

Assay [13] concerns Mus musculus. The assay can be described thus: Immunomodulatory activity in Pseudomonas aeruginosa M57-15 infected C57BL/6 mouse lung assessed as CD11b+c- cell expression level in lung digest at 0.16 g/kg, po measured after 3 days by flow cytometry (reference value: 25.42 +/- 10.57 %). In kind it is functional. The essentials: as §2
In assay [14] the test system is Pseudomonas aeruginosa. Nature of the assay: Antibacterial activity against Pseudomonas aeruginosa M57-15 infected in C57BL/6 mouse assessed as increase of host survival time at 0.16 g/kg, po measured up to 14 days. In kind it is functional, organism-based. A digest of the protocol:
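For survival, mice received 1.3 × 10^6 CFU (1× LD50) intratracheally in agarose beads under isoflurane. Daily oral gavage of 0.16 g/kg in 2% methylcellulose, or vehicle, began 4 days before infection. Survival curves were compared by log-rank.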

The test system of assay [15] is Mus musculus. The assay can be described thus: Immunomodulatory activity in Pseudomonas aeruginosa M57-15 infected C57BL/6 mouse lung assessed as increase of CD80 expression in CD11b+ Gr1+ cells in lung digest at 0.16 g/kg, po measured after 7 days by flow cytometry. The format is functional, organism-based. The essentials: as §2
In assay [16] the test system is Mus musculus. The assay can be described thus: Immunomodulatory activity in Pseudomonas aeruginosa M57-15 infected C57BL/6 mouse lung assessed as CD11b+c- cell expression level in lung lavage fluid at 0.16 g/kg, po measured after 14 days by flow cytometry (reference value: 1.15 +/- 0.62 %). The format is functional. The essentials:
as §2

The test system of assay [17] is Mus musculus. The assay can be described thus: Immunomodulatory activity in Pseudomonas aeruginosa M57-15 infected C57BL/6 mouse lung assessed as increase of mannose receptor expression in CD11b+ Gr1+ cells in lung digest at 0.16 g/kg, po measured after 7 days by flow cytometry. In kind it is functional, organism-based. A digest of the protocol: as §2
Assay [18] concerns Mus musculus. Nature of the assay: Immunomodulatory activity in Pseudomonas aeruginosa M57-15 infected C57BL/6 mouse lung assessed as decrease of IL-6 production in CD11b+ cells in lung lavage fluid at 0.16 g/kg, po measured after 7 days by flow cytometry. In kind it is functional, organism-based. The essentials:
as §1

Assay [19] concerns Mus musculus. Nature of the assay: Immunomodulatory activity in Pseudomonas aeruginosa M57-15 infected C57BL/6 mouse lung assessed as effect on CD11b+ cells infiltration in lung lavage fluid at 0.16 g/kg, po measured after 7 days by flow cytometry. In kind it is functional, organism-based. A digest of the protocol:
as §2

The subject of assay [20] is Mus musculus. Nature of the assay: Immunomodulatory activity in Pseudomonas aeruginosa M57-15 infected C57BL/6 mouse lung assessed as increase of total cells in lung digest at 0.16 g/kg, po measured by flow cytometry.
Assay [21] concerns Mus musculus. The assay can be described thus: Immunomodulatory activity in Pseudomonas aeruginosa M57-15 infected C57BL/6 mouse lung assessed as increase of MHC2 expression in CD11b+ Gr1+ cells in lung digest at 0.16 g/kg, po measured after 7 days by flow cytometry. The format is functional, organism-based. The essentials: as §2
In assay [22] the test system is Mus musculus. The assay can be described thus: Immunomodulatory activity in Pseudomonas aeruginosa M57-15 infected C57BL/6 mouse lung assessed as CD11b+c+ cell expression level in lung lavage fluid at 0.16 g/kg, po measured after 7 days by flow cytometry (reference value: 1.51 +/- 1.53 %). The format is functional. A digest of the protocol: as §2

This passage reports Activity results from ChEMBL document CHEMBL1687758, “Azithromycin alters macrophage phenotype and pulmonary compartmentalization during lung infection with Pseudomonas” (2010).

Active and inactive are the calls of the source. The calls are words filed in the database; no cut-off is given here.

Turning to `CC[C@H]1OC(=O)[C@H](C)[C@@H](O[C@H]2C[C@@](C)(OC)[C@@H](O)[C@H](C)O2)[C@H](C)[C@@H](O[C@@H]2O[C@H](C)C[C@H](N(C)C)[C@H]2O)[C@](C)(O)C[C@@H](C)CN(C)[C@H](C)[C@@H](O)[C@]1(C)O` [AZITHROMYCIN], the result with Mus musculus [1], in the assay on Mus musculus [2], in the assay with Mus musculus [4], with Mus musculus [7], in the assay on Mus musculus [11] and with Mus musculus [15] was Active. In addition, the outcome with Mus musculus [17], in the assay on Mus musculus [18], in the assay on Mus musculus [19], with Mus musculus [20] and in the assay on Mus musculus [21] was Active. Moreover, the result with Mus musculus [3], with Mus musculus [5], with Pseudomonas aeruginosa [6] and in the assay with Pseudomonas aeruginosa [14] was inactive. Also, the Activity in the assay on Mus musculus [8] is 0.42%; in the assay with Mus musculus [9], 2.37%; in the assay with Mus musculus [10] it was 20.36%; in the assay with Mus musculus [12], 18.18%; in the assay on Mus musculus [13] it was 14.42%; with Mus musculus [16], 2.24%. Further, in the assay on Mus musculus [22], the Activity worked out at 21.67%.
